Each structure is given as a SMILES string. Active and inactive are the calls of the source. No cut-off for these calls is given here.

Experiment [1] deals with tubulin (Bos taurus). The experiment is described as follows: Displacement of [3H]colchicine from bovine brain tubulin at 5 uM.
Experiment [2] concerns SK-OV-3. The experiment is described as follows: Antiproliferative activity against human SKOV3 cells. The class given is functional, cell-based.
Experiment [3] has as its system MDA-MB-435. As to the kind of experiment: Cell cycle arrest in human MDA-MB-435 cells assessed as accumulation of cells at subG1 phase at 3 times IC50 after 18 hrs by flow cytometry. It counts as functional, cell-based.
Experiment [4] relates to MDA-MB-435. As to the kind of experiment: Antiproliferative activity against human MDA-MB-435 cells by SRB assay. It counts as functional, cell-based. Summed up: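 SRB assay on drug-sensitive MDA-MB-435 cells; IC50 is the concentration giving 50% inhibition of proliferation, n = 3.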
On the technique in general: Sulforhodamine B stains cellular protein and so reports cell mass.

Experiment [5] deals with HeLa. The experiment is described as follows: Relative resistance ratio of IC50 for beta3-tubulin overexpressing human HeLa cells to IC50 for human HeLa cells. The class given is functional.
The subject of experiment [6] is HeLa. As to the kind of experiment: Antiproliferative activity against human HeLa cells. The class given is functional, cell-based.
A short description of experiment [7]: Inhibition of bovine brain tubulin assembly.
A short description of experiment [8]: Inhibition of microtubule polymerization in A-10 cells. Particulars: A10.
The nature of experiment [9]: Ratio of EC50 for microtubule depolymerization in A-10 cells to IC50 for human MDA-MB-435 cells.
The test system of experiment [10] is SK-OV-3. As to the kind of experiment: Relative resistance ratio of IC50 for MDR-1-6/6 overexpressing human SKOV3 cells to IC50 for human SKOV3 cells. The class given is functional.
The subject of experiment [11] is MDA-MB-435. The experiment is described as follows: Cell cycle arrest in human MDA-MB-435 cells assessed as accumulation of cells at G2/M phase at 3 times IC50 after 18 hrs by flow cytometry. It counts as functional. A general note: In flow cytometry, cells or beads pass a laser one at a time.
In experiment [12] the test system is tubulin (Bos taurus). As to the kind of experiment: Displacement of [3H]colchicine from bovine brain tubulin using purified tubulin at 1 uM. (In general: In a radioligand displacement assay an active substance lowers the binding of a labelled ligand.)
Experiment [13] has as its system SK-OV-3. The experiment is described as follows: Antiproliferative activity against MDR-1-6/6 overexpressing human SKOV3 cells. It counts as functional, cell-based.
The test system of experiment [14] is HeLa. As to the kind of experiment: Antiproliferative activity against beta3-tubulin overexpressing human HeLa cells. The class given is functional, cell-based.

As a reminder, the inhibition is how much of the control response was suppressed. Lower therefore signals a response near the control. A word on the IC50: it is the concentration at which inhibition is half-maximal. Lower therefore signals greater potency in that assay. Usually EC50 stands for the concentration giving half of the maximal effect. Read a high EC50 as lower potency in that assay. `COc1ccc(N(C)c2nc(C)nc3c2C[C@H](C)C3)cc1.Cl`: the inhibition in the experiment with tubulin (Bos taurus) [1] worked out at 93%; in the experiment with tubulin (Bos taurus) [12], 70%. Moreover, the IC50 in the experiment on SK-OV-3 [2] was determined as 16.4 nM; in the experiment with MDA-MB-435 [4], 12 nM; with HeLa [6], 19 nM; in experiment [7], 1300 nM; with SK-OV-3 [13] it was 62.6 nM; in the experiment on HeLa [14] it was 13.3 nM. In addition, the outcome with MDA-MB-435 [3] was Active. The entries for the “Ratio IC50” value in the experiment with HeLa [5] and in the experiment on SK-OV-3 [10] were 0.7 and 3.8, respectively. In addition, a half-maximal response in [8] (EC50) required 23 nM. In experiment [9], the Ratio is listed as 2. In addition, the Activity with MDA-MB-435 [11] is listed as 49.2%.

Consider `CC(=O)O[C@H]1C(=O)[C@@]2(C)[C@H]([C@H](OC(=O)c3ccccc3)[C@]3(O)C[C@H](OC(=O)[C@H](O)[C@@H](NC(=O)c4ccccc4)c4ccccc4)C(C)=C1C3(C)C)[C@]1(OC(C)=O)CO[C@@H]1C[C@@H]2O` [PACLITAXEL], for which the values for the half-inhibitory concentration (IC50) in the experiment on SK-OV-3 [2] and in the experiment with SK-OV-3 [13] were 2.95 nM and 4880 nM, respectively.

Turning to `COc1ccc(N(C)c2nc(C)nc3c2C[C@@H](C)C3)cc1.Cl`, the inhibition is 77% in the experiment on tubulin (Bos taurus) [1] and 37% in the experiment with tubulin (Bos taurus) [12]. The 50% inhibitory concentration (IC50) with SK-OV-3 [2] was 85.9 nM; in the experiment on MDA-MB-435 [4], 51 nM; in the experiment with HeLa [6], 92.9 nM; in [7], 2100 nM; in the experiment on SK-OV-3 [13], 120 nM; in the experiment with HeLa [14], 67.7 nM. Further, the “Ratio IC50” value in the experiment with HeLa [5] is 0.7; with SK-OV-3 [10] it was 1.4. The concentration giving a half-maximal response (EC50) in [8] was 278 nM. For the same compound, in experiment [9], the Ratio is 5. For the same compound, in the experiment with MDA-MB-435 [11], the Activity is recorded as 91.4%.

As for `COc1ccc(N(C)c2nc(C)nc3c2CC(C)C3)cc1.Cl` (racemic), the inhibition in the experiment with tubulin (Bos taurus) [1] came to 87%; in the experiment on tubulin (Bos taurus) [12], 59%. The IC50 in the experiment with SK-OV-3 [2] came to 34.5 nM; in the experiment with MDA-MB-435 [4] it was 17 nM; in the experiment on HeLa [6], 37.3 nM; in experiment [7], 1500 nM; with SK-OV-3 [13] it was 60.9 nM; in the experiment on HeLa [14], 23.9 nM. Besides, the result in the experiment on MDA-MB-435 [3] was Active. Besides, the “Ratio IC50” value in the experiment with HeLa [5] came to 0.6; with SK-OV-3 [10] it was 1.8. Also, in experiment [8], the EC50 turned out to be 56 nM. Besides, in experiment [9], the Ratio is 3. Also, the Activity with MDA-MB-435 [11] was determined as 65.9%.

Regarding `COc1ccc(/C=C\c2cc(OC)c(OC)c(OC)c2)cc1O` [COMBRETASTATIN A4], the figures for the inhibition in the experiment on tubulin (Bos taurus) [1] and in the experiment with tubulin (Bos taurus) [12] were 98% and 85%, respectively. Also, the half-maximal inhibitory concentration (IC50) in the experiment with SK-OV-3 [2] is 6.05 nM; in the experiment with MDA-MB-435 [4], 3.4 nM; with SK-OV-3 [13] it was 22 nM. In experiment [8], the midpoint of the response, the EC50, lay at 13 nM. Further, in the experiment with MDA-MB-435 [11], the Activity was 88.4%.
